Test results reported in ChEMBL document CHEMBL4699493, “Development of Bis-cyclic Imidazolidine-4-one Derivatives as Potent Antibacterial Agents” (J Med Chem, 2020).
≈ marks a conversion by molar mass, not a printed value. Calls of active or inactive are those of the source. The calls are words filed in the database; no cut-off is given here.

Tests used:
[1] = Selectivity ratio of HC50 for hemolytic activity against mouse RBC to MIC for methicillin-resistant Staphylococcus aureus; assay type: toxicity; conditions: mouse red blood cells (erythrocytes)
Method in brief: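 Mouse RBCs were washed three times in PBS and diluted in 20 volumes of PBS. They were mixed with compound 2-fold serially diluted from 1 mg/mL in PBS, incubated 1 h at 37 °C, then centrifuged; supernatant read at A540. % hemolysis was calculated against PBS (0%) and 2% Triton (100%). Done ≥3 times in duplicate. HC50 was divided by the MRSA MIC.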

Cell membrane [2] = test: Induction of cell membrane depolarization in Escherichia coli ATCC 25922 assessed as increase in fluorescence intensity measured after 30 mins by DiSC3 staining based fluorescence spectroscopic technique; assay type: subcellular
Method in brief: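 Mid-log E. coli washed in 5 mM HEPES/5 mM glucose and resuspended in HEPES/glucose/100 mM KCl to OD600 about 0.05. DiSC3(5) added (8 μL of a 10 μM solution per 200 μL). Fluorescence (ex 622 nm, em 670 nm) read at room temperature for 30 min, then compound added at 0.5, 1, 2 and 4 × MIC and monitoring continued. Controls: untreated and 1% Triton X-100. Three repeats in duplicate.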

Escherichia coli [3] = test: Antibacterial activity against Escherichia coli ATCC 25922; assay type: functional
Method in brief: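 Broth microdilution in TSB. Stocks at 5 mg/mL in DMSO diluted with TSB to 100 μg/mL, then serially diluted; highest test concentration 25 μg/mL. Bacteria grown 16 h, subcultured 6 h to log phase, adjusted to 10^6 CFU/mL by OD600. MIC = lowest concentration giving complete growth inhibition. At least three repeats, each in duplicate.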

Cell membrane [4] = test: Induction of cell membrane disruption in Escherichia coli ATCC 25922 at 2 times MIC after 2 hrs by transmission electron microscopic analysis; assay type: subcellular
Method in brief: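 Bacteria at 10^6 CFU/mL treated with compound at 2 × MIC for 2 h at 37 °C; untreated controls included. Cells pelleted, washed three times in PBS, resuspended in deionized water, dropped onto grids, blotted, vacuum-dried at 50 °C for 30 s, and imaged by TEM.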

Klebsiella pneumoniae [5] = test: Antibacterial activity against Klebsiella pneumoniae ATCC 13383 in presence of divalent Ca2+; assay type: functional
Method in brief: (§1)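 MIC by the standard TSB broth dilution method, in TSB made with DI water and supplemented with CaCl2 to 2 mM. Inoculum of log-phase bacteria at 10^6 CFU/mL. MIC = lowest concentration completely inhibiting growth.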

Cell membrane [6] = test: Induction of cell membrane disruption in methicillin-resistant Staphylococcus aureus ATCC 33591 assessed as propidium iodide-positive cells at 2 times MIC after 2 hrs by fluorescence microscopic analysis; assay type: subcellular
Method in brief: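 A 10^6 CFU/mL suspension was diluted 100-fold and treated at 2× MIC for 2 h. Cells were pelleted (4000g, 15 min, 4 °C), washed three times in PBS, then stained 15 min with PI (5 μg/mL) and DAPI (10 μg/mL). Imaged by oil-immersion fluorescence microscopy alongside an untreated control. Three repeats in duplicate.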

Staphylococcus aureus [7] = test: Bactericidal activity against methicillin-resistant Staphylococcus aureus ATCC 33591 at 24 to 48 microg/ml measured upto 60 mins by time kill assay; assay type: functional, organism-based; conditions: dose microg/ml 24-48, time min <=60
Method in brief: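 Mid-log MRSA (overnight culture in TSB at 37 °C with shaking, then 6 h subculture) at 10^6 CFU/mL was exposed to 6, 12, 24 or 48 μg/mL at 37 °C for 10, 30, 60 and 120 min. Samples were diluted 10^2-fold, plated on TSB agar, incubated 20 h at 37 °C, and colonies counted. Untreated control; three repeats.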

[8] = Selectivity ratio of IC50 for cytotoxicity against human HeLa cells to MIC for methicillin-resistant Staphylococcus aureus; assay type: toxicity, cell-based
Method in brief: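 HeLa cells were seeded at 5×10^3/well and allowed to attach for 24 h (37 °C, 5% CO2). They were then exposed 24 h to a range of compound concentrations in growth medium. Viability was read by CCK-8 (1 h, absorbance 490 nm). Triplicate wells, three repeats. IC50 was divided by the MRSA MIC.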

Klebsiella pneumoniae [9] = test: Antibacterial activity against Klebsiella pneumoniae ATCC 13383 in presence of monovalent Na+ and K+; assay type: functional
Method in brief: (§2)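 MIC by the standard broth dilution method, in medium made by dissolving TSB powder in 1× PBS (7.5 g per 250 mL), autoclaved, to supply Na+ and K+. Inoculum of log-phase bacteria at 10^6 CFU/mL. MIC = lowest concentration completely inhibiting growth.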

Escherichia coli [10] = test: Antibacterial activity against Escherichia coli ATCC 25922 in presence of monovalent Na+ and K+; assay type: functional; method in brief: as §2
[11] = system: Staphylococcus epidermidis; test: Antibacterial activity against methicillin-resistant Staphylococcus epidermidis RP62A in presence of divalent Ca2+; assay type: functional
Method in brief: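 MIC set up as in the standard TSB broth microdilution (log-phase inoculum at 10^6 CFU/mL, complete growth inhibition end point). The medium was TSB prepared in DI water with CaCl2 added to 2 mM.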

Cell membrane [12] = test: Induction of inner membrane permeabilization in methicillin-resistant Staphylococcus aureus ATCC 33591 at 2 times MIC measured for 12 mins by propidium iodide staining based fluorescence microscopic analysis; assay type: functional, subcellular
Method in brief: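 Mid-log cells were washed in 5 mM HEPES/5 mM glucose and set at 10^6 CFU/mL, then mixed with PI (10 μM stock). Baseline fluorescence (ex 535/em 617 nm) was read about 8 min at 2-min intervals. Compound was then added and reading continued for 12 min. Water-only negative control; three repeats.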

Cell membrane [13] = test: Induction of cell membrane disruption in Escherichia coli ATCC 25922 assessed as propidium iodide-positive cells at 2 times MIC after 2 hrs by fluorescence microscopic analysis; assay type: subcellular
Method in brief: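 Bacteria from a 10^6 CFU/mL suspension diluted 100-fold and treated with compound at 2 × MIC for 2 h. Cells pelleted (4000g, 15 min, 4 °C), washed three times in PBS, and stained 15 min with PI (5 μg/mL) and DAPI (10 μg/mL). Imaged by oil-immersion fluorescence microscopy; untreated controls included. Three repeats in duplicate.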

Escherichia coli [14] = test: Antibacterial activity against Escherichia coli ATCC 25922 in presence of divalent Ca2+; assay type: functional; method in brief: as §1
Staphylococcus aureus [15] = test: Antibacterial activity against methicillin-resistant Staphylococcus aureus ATCC 33591; assay type: functional
Method in brief: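 Broth microdilution in TSB. Strains were grown 16 h, subcultured 6 h to log phase, then diluted to 10^6 CFU/mL by OD600. Compound came from a 5 mg/mL DMSO stock diluted in TSB and serially diluted, top final concentration 25 μg/mL. MIC was the lowest concentration giving complete growth inhibition. Done ≥3 times in duplicate.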

Cell membrane [16] = test: Induction of cell membrane disruption in methicillin-resistant Staphylococcus aureus ATCC 33591 at 2 times MIC after 2 hrs by transmission electron microscopic analysis; assay type: subcellular
Method in brief: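 Bacteria at 10^6 CFU/mL were treated at 2× MIC for 2 h at 37 °C, pelleted, washed three times in PBS and resuspended in deionized water. Samples were dropped on grids, blotted, dried under vacuum at 50 °C for 30 s, then imaged by TEM. Untreated control.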

Compound: CCCCCCCCCC(=O)N[C@@H](CCCCN)CN1CC(=O)N(c2ccc(N3CN(C[C@H](CCCCN)NC(=O)CCCCCCCCC)CC3=O)cc2)C1
- selectivity ratio [1]: > 125
- Activity (Cell membrane [2]): Dose-dependent effect
- MIC (Escherichia coli [3]): 5 µg/mL (≈ 6.38 µM)
- Activity (Cell membrane [4]): Active
- MIC (Klebsiella pneumoniae [5]): 5 µg/mL
- Activity (Cell membrane [6]): Active
- Activity (Staphylococcus aureus [7]): Active
- selectivity ratio [8]: > 38
- MIC (Klebsiella pneumoniae [9]): 7 µg/mL
- MIC (Escherichia coli [10]): 5 µg/mL
- MIC [11]: 2 µg/mL
- Activity (Cell membrane [12]): Active
- Activity (Cell membrane [13]): Active
- MIC (Escherichia coli [14]): 7 µg/mL
- MIC (Staphylococcus aureus [15]): 2 µg/mL (≈ 2.55 µM)
- Activity (Cell membrane [16]): Active
